ChEMBL document CHEMBL1649506, “Novel antiviral agent DTriP-22 targets RNA-dependent RNA polymerase of enterovirus 71” (Antimicrob Agents Chemother, 2009)
Activity calls are given as the source filed them. No cut-off for these calls is given here.

Tests used:
[1] = test system: Coxsackievirus A24; test: Antiviral activity against Coxsackievirus A24 infected in human RD cells assessed as protection against virus-induced cytopathogenicity; format: functional, organism-based; conditions: Enterovirus C
Method in brief: (§1)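 CPE neutralization test: cells seeded at 3 × 10^4/well and grown 24 h at 37°C, infected at MOI 0.005 PFU/cell. After adsorption, medium with 2% FBS and compound (twofold dilutions from 25 μM) or 0.5% DMSO added. Incubated 64 h at 35°C, then formaldehyde-fixed and crystal violet-stained, read at OD570. Triplicate, repeated at least twice. EC50 interpolated between bracketing dilutions.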

[2] = test system: Enterovirus A71; test: Antiviral activity against 0.001 PFU/cell EV71 TW/2231/98 infected in human RD cells assessed as inhibition of viral plaque formation after 14 passages by plaque formation assay; format: functional, organism-based; conditions: Enterovirus A, TW/2231/98, RD
[3] = test system: Enterovirus A71; test: Antiviral activity against 0.001 MOI EV71 infected in human RD cells assessed as inhibition of viral plaque formation 16 hrs by plaque formation assay; format: functional, organism-based; conditions: Enterovirus A
Method in brief: (§2)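 Virus yield assay: RD cells (6 × 10^5/well) infected with EV71 TW/2231/98 at the stated MOI for 1 h at room temperature, washed twice, then kept in 2% FBS medium with compound (0–2.5 μM) at 35°C. At 16 h p.i., supernatant and debris pooled and titrated by plaque assay in RD cells (0.3% agarose overlay, 4 days at 35°C, crystal violet, PFU/ml).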

[4] = test system: Enterovirus A71; test: Antiviral activity against 0.001 PFU/cell EV71 TW/2231/98 infected in human RD cells assessed as inhibition of viral plaque formation after 10 passages by plaque formation assay; format: functional, organism-based; conditions: Enterovirus A, TW/2231/98, RD
[5] = test system: Enterovirus A71; test: Antiviral activity against EV71 harboring 3D […] R163K/S264L mutant gene infected in human RD cells assessed as inhibition of viral plaque formation 16 hrs by plaque formation assay; format: functional, organism-based; conditions: Enterovirus A
[6] = test system: rhinovirus A2; test: Antiviral activity against HRV2 infected in human RD cells assessed as protection against virus-induced cytopathogenicity; format: functional, organism-based; conditions: Rhinovirus A; method in brief: as §1
[7] = test system: Enterovirus A71; test: Antiviral activity against EV71 infected in human RD cells assessed as inhibition of viral plaque formation 16 hrs by plaque formation assay; format: functional, organism-based; conditions: Enterovirus A
[8] = test system: Enterovirus A71; test: Antiviral activity EV71 4643 infected in human RD cells assessed as protection against virus-induced cytopathogenicity; format: functional, organism-based; conditions: Enterovirus A, 4643, RD; method in brief: as §1
[9] = test system: Enterovirus A71; test: Antiviral activity against 1 MOI EV71 infected in human RD cells assessed as inhibition of viral RNA production at 2 uM after 6 to 14 hrs by slot blot analysis; format: functional, organism-based
Method in brief: (§3)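 RD cells infected with EV71 at MOI 1 PFU/cell for 1 h at room temperature, washed, then kept in medium with 2 μM compound at 35°C. Intracellular RNA extracted at intervals p.i. Viral RNA quantified by TaqMan real-time RT-PCR, or by slot blot with DIG-labelled genome- and antigenome-specific RNA probes. Compared with DMSO at each time point.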

[10] = test system: Influenza A virus; test: Antiviral activity against Influenza A virus (A/WSN/1933(H1N1)) infected in human RD cells assessed as protection against virus-induced cytopathogenicity; format: functional, organism-based; method in brief: as §1
[11] = test system: Enterovirus A71; test: Antiviral activity EV71 BrCr infected in human RD cells assessed as protection against virus-induced cytopathogenicity; format: functional, organism-based; conditions: Enterovirus A; method in brief: as §1
[12] = test system: Enterovirus A71; test: Inhibition of EV71 recombinant 3D polymerase expressed in Escherichia coli BL21 (DE3) by polymerase elongation assay
Method in brief: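 His-tagged EV71 3D polymerase made in E. coli BL21(DE3) (50 μM IPTG, 25°C, 4 h) and purified on a nickel column. Assay used 1 μM enzyme in 50 mM HEPES pH 7.5, 5 mM MgCl2, 60 μM ZnCl2, 10 mM 2-mercaptoethanol, 5 μM UTP plus [α-32P]UTP, and dT15/poly(rA)300 primer/template. Run 10 min at 30°C, stopped with EDTA, product captured on DE81 filters and counted by scintillation.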

[13] = test system: Human alphaherpesvirus 1; test: Antiviral activity against HSV1 infected in human RD cells assessed as protection against virus-induced cytopathogenicity; format: functional, organism-based; conditions: Human alphaherpesvirus 1, RD
[14] = test system: Enterovirus A71; test: Antiviral activity against 1 MOI EV71 infected in human RD cells assessed as inhibition of viral plaque formation 16 hrs by plaque formation assay; format: functional, organism-based; conditions: Enterovirus A; method in brief: as §2
[15] = test system: Coxsackievirus B1; test: Antiviral activity against Coxsackievirus B1 infected in human RD cells assessed as protection against virus-induced cytopathogenicity; format: functional, organism-based; conditions: Enterovirus B; method in brief: as §1
[16] = test system: Coxsackievirus B4; test: Antiviral activity against Coxsackievirus B4 infected in human RD cells assessed as protection against virus-induced cytopathogenicity; format: functional, organism-based; conditions: Enterovirus B; method in brief: as §1
[17] = test system: Enterovirus A71; test: Antiviral activity EV71 1743 infected in human RD cells assessed as protection against virus-induced cytopathogenicity; format: functional, organism-based; conditions: Enterovirus A, 1743, RD; method in brief: as §1
[18] = test system: Enterovirus A71; test: Antiviral activity against 1 MOI EV71 infected in human RD cells assessed as inhibition of viral progeny production at 1 uM treated 4 hrs postadsorption measured after 16 hrs; format: functional, organism-based
[19] = test system: Enterovirus A71; test: Antiviral activity against 0.001 PFU/cell EV71 TW/2231/98 infected in human RD cells assessed as inhibition of viral plaque formation after 5 passages by plaque formation assay; format: functional, organism-based; conditions: Enterovirus A, TW/2231/98, RD
[20] = test system: Coxsackievirus B6; test: Antiviral activity against Coxsackievirus B6 infected in human RD cells assessed as protection against virus-induced cytopathogenicity; format: functional, organism-based; conditions: Enterovirus B; method in brief: as §1
[21] = test system: Echovirus E9; test: Antiviral activity against Echovirus 9 infected in human RD cells assessed as protection against virus-induced cytopathogenicity; format: functional, organism-based; conditions: Enterovirus B; method in brief: as §1
[22] = test system: Enterovirus A71; test: Inhibition of EV71 recombinant 3D polymerase expressed in Escherichia coli BL21 (DE3) assessed as inhibition of Vpg-pU(pU) synthesis at 250 to 500 uM by gel electrophoresis
Method in brief: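 VPg uridylylation: 1 μM recombinant EV71 3D with 2 μg synthetic VPg, 0.5 μg poly(rA)300, 10 μM UTP plus 0.04 μM [α-32P]UTP, in 50 mM HEPES pH 7.5 with 2.5 mM Mn(OAc)2 and 8% glycerol. Incubated 60 min at 33°C. Products resolved on 13.5% Tricine SDS-PAGE and detected by autoradiography.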

[23] = test system: Enterovirus A71; test: Antiviral activity against 1 MOI EV71 infected in human RD cells assessed as inhibition of viral RNA production at 2 uM after 6 to 14 hrs by real-time RT-PCR analysis; format: functional; conditions: Enterovirus A; method in brief: as §3
[24] = test system: Enterovirus A71; test: Antiviral activity against EV71 harboring VP1 […] V192M mutant gene infected in human RD cells assessed as inhibition of viral plaque formation 16 hrs by plaque formation assay; format: functional, organism-based
[25] = test system: Coxsackievirus B2; test: Antiviral activity against Coxsackievirus B2 infected in human RD cells assessed as protection against virus-induced cytopathogenicity; format: functional, organism-based; conditions: Enterovirus B; method in brief: as §1
[26] = Antiviral activity against Coxsackievirus A10 infected in human RD cells assessed as protection against virus-induced cytopathogenicity; format: functional, cell-based; conditions: Enterovirus A; method in brief: as §1
[27] = test system: Enterovirus A71; test: Antiviral activity against 1 MOI EV71 infected in human RD cells assessed as inhibition of IRES-mediated viral RNA translation at 2 uM after 6 to 14 hrs by luciferase reporter gene assay; format: functional, organism-based
[28] = test system: Coxsackievirus A16; test: Antiviral activity against Coxsackievirus A16 infected in human RD cells assessed as protection against virus-induced cytopathogenicity; format: functional, cell-based; conditions: Enterovirus A; method in brief: as §1
[29] = test system: Enterovirus A71; test: Antiviral activity against 0.001 PFU/cell EV71 infected in human RD cells assessed as inhibition of viral plaque formation at 0.1 uM after 16 hrs by plaque formation assay; format: functional; design: scale not given: the % may be the effect or the level left; method in brief: as §2
[30] = test system: Influenza B virus; test: Antiviral activity against influenza B virus infected in human RD cells assessed as protection against virus-induced cytopathogenicity; format: functional, organism-based; method in brief: as §1
[31] = test system: Coxsackievirus A9; test: Antiviral activity against Coxsackievirus A9 infected in human RD cells assessed as protection against virus-induced cytopathogenicity; format: functional, organism-based; conditions: Enterovirus B; method in brief: as §1
[32] = test system: Enterovirus A71; test: Antiviral activity against EV71 harboring 3D […] R163K mutant gene infected in human RD cells assessed as inhibition of viral plaque formation 16 hrs by plaque formation assay; format: functional, organism-based; conditions: Enterovirus A
[33] = test system: Enterovirus A71; test: Antiviral activity against 1 MOI EV71 infected in human RD cells assessed as viral progeny production at 1 uM treated 4 hrs postadsorption measured after 16 hrs; format: functional
[34] = test system: Enterovirus A71; test: Antiviral activity against EV71 harboring 2C […] T256A mutant gene infected in human RD cells assessed as inhibition of viral plaque formation 16 hrs by plaque formation assay; format: functional, organism-based; conditions: Enterovirus A
[35] = Selectivity index, ratio of CC50 for human RD cells to EC50 for 1 MOI EV71 infected in human RD cells
[36] = test system: Polymerase 3D (Human enterovirus 71 STH/MCN/2006), B2G369 [R163K]; test: Inhibition of EV71 recombinant 3D polymerase R163K mutant expressed in Escherichia coli BL21 (DE3) assessed as enzyme activity at 250 to 500 uM by polymerase elongation assay; design: scale not given: the % may be the effect or the level left; conditions: Enterovirus A71
[37] = test system: Coxsackievirus B5; test: Antiviral activity against Coxsackievirus B5 infected in human RD cells assessed as protection against virus-induced cytopathogenicity; format: functional, organism-based; conditions: Enterovirus B; method in brief: as §1
[38] = test system: Human alphaherpesvirus 2; test: Antiviral activity against HSV2 infected in human RD cells assessed as protection against virus-induced cytopathogenicity; format: functional, organism-based; conditions: Human alphaherpesvirus 2, RD
[39] = test system: Enterovirus A71; test: Antiviral activity against 1 MOI EV71 infected in human RD cells assessed as inhibition of viral progeny production at 1 uM treated 2 hrs postinfection measured after 16 hrs; format: functional; conditions: Enterovirus A
[40] = test system: Enterovirus A71; test: Antiviral activity EV71 2231 infected in human RD cells assessed as protection against virus-induced cytopathogenicity; format: functional, organism-based; conditions: Enterovirus A, 2231, RD; method in brief: as §1
[41] = test system: Coxsackievirus B3; test: Antiviral activity against Coxsackievirus B3 infected in human RD cells assessed as protection against virus-induced cytopathogenicity; format: functional, organism-based; conditions: Enterovirus B; method in brief: as §1
[42] = Cytotoxicity against human RD cells after 16 hrs by MTS-based assay; format: cell-based
[43] = test system: Enterovirus A71; test: Antiviral activity against 0.001 PFU/cell EV71 TW/2231/98 infected in human RD cells assessed as inhibition of viral plaque formation after 16 hrs by plaque formation assay; format: functional, organism-based; conditions: Enterovirus A, TW/2231/98, RD; method in brief: as §2

Cc1ccsc1C(c1ccccc1Br)N1CCN(c2ncnc3c2cnn3-c2ccccc2)CC1 (stereo not drawn)
EC50 [1]: 80 nM
EC50 [2]: > 25000 nM
EC50 [3]: 23 nM
EC50 [4]: > 25000 nM
EC50 [5]: > 25000 nM
EC50 [6]: 1690 nM
EC50 [7]: 308 nM
EC50 [8]: 130 nM
inhibition [9]: Active
EC50 [10]: 5980 nM
EC50 [11]: 150 nM
inhibition [12]: Dose-dependent effect
EC50 [13]: > 25000 nM
EC50 [14]: 160 nM
EC50 [15]: 240 nM
EC50 [16]: 230 nM
EC50 [17]: 440 nM
inhibition [18]: inactive
EC50 [19]: 250 nM
EC50 [20]: 330 nM
EC50 [21]: 1220 nM
inhibition [22]: inactive
inhibition at 2 µM [23]: 87%
EC50 [24]: 240 nM
EC50 [25]: 70 nM
EC50 [26]: 1060 nM
inhibition [27]: inactive
EC50 [28]: 80 nM
Activity [29]: 95%
EC50 [30]: 5900 nM
EC50 [31]: 990 nM
EC50 [32]: > 25000 nM
Activity [33]: 76%
EC50 [34]: 279 nM
Ratio CC50/EC50 [35]: 625
Activity [36]: 28%
EC50 [37]: 130 nM
EC50 [38]: > 25000 nM
inhibition at 1 µM [39]: 79%
EC50 [40]: 980 nM
EC50 [41]: 260 nM
CC50 at 16 h [42]: 100000 nM
EC50 [43]: 740 nM
